Results as given in ChEMBL document CHEMBL3351336, “Synthesis and evaluation of novel triazoles and mannich bases functionalized 1,4-dihydropyridine as angiotensin converting enzyme (ACE) inhibitors” (Bioorg Med Chem, 2014).
The source made the active and inactive calls. The calls are words filed in the database; no cut-off is given here.

Tests used:
[1] = molecular target: T1, Angiotensin-converting enzyme (Oryctolagus cuniculus) (UniProt P12822); assay: (§1) Inhibition of rabbit lung ACE using hippuryl-histidyl-leucine as substrate assessed as release of hippuric acid incubated for 10 mins prior to substrate addition measured after 30 mins by spectrophotometry
T1 sequence (whole entry): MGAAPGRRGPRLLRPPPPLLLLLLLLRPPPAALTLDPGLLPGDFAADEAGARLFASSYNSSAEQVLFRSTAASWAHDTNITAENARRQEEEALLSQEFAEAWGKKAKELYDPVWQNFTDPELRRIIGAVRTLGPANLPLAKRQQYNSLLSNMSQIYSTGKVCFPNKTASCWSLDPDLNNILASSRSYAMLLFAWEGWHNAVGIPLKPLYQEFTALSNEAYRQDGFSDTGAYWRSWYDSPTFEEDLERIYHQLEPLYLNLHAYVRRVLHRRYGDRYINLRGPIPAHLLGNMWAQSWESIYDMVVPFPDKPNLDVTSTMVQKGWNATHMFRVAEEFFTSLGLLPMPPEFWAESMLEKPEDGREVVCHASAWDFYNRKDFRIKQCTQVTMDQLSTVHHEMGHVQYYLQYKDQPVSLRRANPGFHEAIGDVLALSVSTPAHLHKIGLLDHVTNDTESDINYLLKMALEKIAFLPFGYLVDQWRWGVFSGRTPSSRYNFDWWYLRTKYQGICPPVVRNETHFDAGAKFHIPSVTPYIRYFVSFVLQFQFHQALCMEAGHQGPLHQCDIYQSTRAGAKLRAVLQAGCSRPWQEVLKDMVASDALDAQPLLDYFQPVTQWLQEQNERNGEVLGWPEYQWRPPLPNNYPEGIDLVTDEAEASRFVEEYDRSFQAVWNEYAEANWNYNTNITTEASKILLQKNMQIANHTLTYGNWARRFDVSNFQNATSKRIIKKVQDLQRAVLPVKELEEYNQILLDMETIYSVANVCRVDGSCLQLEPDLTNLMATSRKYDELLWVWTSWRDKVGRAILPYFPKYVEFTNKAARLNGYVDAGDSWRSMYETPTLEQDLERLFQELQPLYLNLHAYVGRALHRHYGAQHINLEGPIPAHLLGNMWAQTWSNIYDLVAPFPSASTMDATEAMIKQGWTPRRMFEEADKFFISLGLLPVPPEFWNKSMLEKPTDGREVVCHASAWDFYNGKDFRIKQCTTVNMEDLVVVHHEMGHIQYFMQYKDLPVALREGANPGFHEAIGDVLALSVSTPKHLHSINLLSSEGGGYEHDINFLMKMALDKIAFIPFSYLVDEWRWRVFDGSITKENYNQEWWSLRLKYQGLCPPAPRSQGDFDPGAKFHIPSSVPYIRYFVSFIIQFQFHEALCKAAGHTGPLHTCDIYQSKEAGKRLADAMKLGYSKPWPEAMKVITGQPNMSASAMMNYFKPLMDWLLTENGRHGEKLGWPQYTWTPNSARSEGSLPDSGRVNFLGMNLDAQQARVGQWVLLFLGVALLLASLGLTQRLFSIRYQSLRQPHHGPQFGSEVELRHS

HEK293 = assay: Cytotoxicity against human HEK293 cells after 24 hrs by MTT assay; type: cell-based; conditions: HEK293, 24 h
In short: (§2)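 Cells kept in DMEM with 10% heat-inactivated FBS, penicillin, streptomycin and 2 mM L-glutamine at 37 °C, 5% CO2, passaged every 2–3 days. 1 × 10^4 cells/well seeded, grown 24 h, then exposed to compounds (10 µM–1000 µM) beside vehicle control for 24 h. MTT added for 4 h, formazan dissolved in DMSO, absorbance read at 540 nm; survival versus control, EC50 by probit analysis.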

[2] = molecular target: T2, Angiotensin-converting enzyme (Oryctolagus cuniculus, UniProt P12822); assay: as §1
T2 sequence (P12822 whole entry): T1 sequence (whole entry)

A549 = assay: Cytotoxicity against human A549 cells after 24 hrs by MTT assay; type: cell-based; conditions: A549, 24 h; in short: as §2

SMILES | inhibition [1] | IC50 [2] [µM] | IC50 (HEK293) [µM] | IC50 (A549) [µM]
CCOC(=O)C1=C(C)NC(C)=C(C(=O)OCC)C1c1cccc(OC)c1OCC#CCN1CCCC1 | inactive | – | – | –
CCOC(=O)C1=C(C)NC(C)=C(C(=O)OCC)C1c1cccc(OC)c1OCc1cn(CC(=O)Nc2nnc(C(F)(F)F)s2)nn1 | Dose-dependent effect | 0.409 | > 1000 | > 1000
CCOC(=O)C1=C(C)NC(C)=C(C(=O)OCC)C1c1cccc(OC)c1OCC#CCN1CCN(c2ccccc2)CC1 | inactive | – | – | –
COc1cccc2c1C(=O)c1c(O)c3c(c(O)c1C2=O)C[C@@](O)(C(=O)CO)C[C@@H]3O[C@H]1C[C@H](N)[C@H](O)[C@H](C)O1 [DOXORUBICIN] | – | – | 0.69 | 2.6
CCOC(=O)C1=C(C)NC(C)=C(C(=O)OCC)C1c1cc(Br)ccc1OCC#CCN1CCN(c2ccccn2)CC1 | inactive | – | – | –
CCOC(=O)C1=C(C)NC(C)=C(C(=O)OCC)C1c1cc(Br)ccc1OCC#CCN1CCOCC1 | inactive | – | – | –
CCOC(=O)C1=C(C)NC(C)=C(C(=O)OCC)C1c1cc(Br)cc(Br)c1OCc1cn(CC(=O)Nc2ccc(SC(F)(F)F)cc2)nn1 | inactive | – | – | –
NCCCC[C@H](N[C@@H](CCc1ccccc1)C(=O)O)C(=O)N1CCC[C@H]1C(=O)O [LISINOPRIL ANHYDROUS] | – | 0.281 | – | –
CCOC(=O)C1=C(C)NC(C)=C(C(=O)OCC)C1c1cc(Br)cc(Br)c1OCc1cn(CC(=O)NC2CC2)nn1 | inactive | – | – | –
CCOC(=O)C1=C(C)NC(C)=C(C(=O)OCC)C1c1cccc(OC)c1OCc1cn(CCC(F)(F)C(F)(F)C(F)(F)C(F)(F)C(F)(F)C(F)(F)C(F)(F)C(F)(F)F)nn1 | Dose-dependent effect | 0.653 | > 1000 | > 1000
CCOC(=O)C1=C(C)NC(C)=C(C(=O)OCC)C1c1cc(Br)cc(Br)c1OCc1cn(CC(=O)NCCC(=O)O)nn1 | inactive | – | – | –

More lines, main results first:

inhibition [1] | IC50 [2] [µM] | SMILES | IC50 (HEK293) [µM] | IC50 (A549) [µM]
inactive | – | CCOC(=O)C1=C(C)NC(C)=C(C(=O)OCC)C1c1cc(Br)cc(Br)c1OCC#CCN1CCN(C)CC1 | – | –
inactive | – | CCOC(=O)C1=C(C)NC(C)=C(C(=O)OCC)C1c1cccc(OC)c1OCC#CCN1CCOCC1 | – | –
inactive | – | CCOC(=O)C1=C(C)NC(C)=C(C(=O)OCC)C1c1cccc(OC)c1OCC#CCN1CCC(C(=O)OCC)CC1 | – | –
inactive | – | CCOC(=O)C1=C(C)NC(C)=C(C(=O)OCC)C1c1cccc(OC)c1OCC#CCN1CCN(C)CC1 | – | –
Dose-dependent effect | 0.928 | CCOC(=O)C1=C(C)NC(C)=C(C(=O)OCC)C1c1cc(Br)cc(Br)c1OCC#CCN1CCN(CCO)CC1 | > 1000 | > 1000
inactive | – | CCOC(=O)C1=C(C)NC(C)=C(C(=O)OCC)C1c1cc(Br)ccc1OCc1cn(CC(=O)Nc2nnc(C(F)(F)F)s2)nn1 | – | –
inactive | – | CCOC(=O)C1=C(C)NC(C)=C(C(=O)OCC)C1c1cc(Br)cc(Br)c1OCC#CCN1CCN(c2ccccn2)CC1 | – | –
inactive | – | CCOC(=O)C1=C(C)NC(C)=C(C(=O)OCC)C1c1cc(Br)cc(Br)c1OCc1cn(CC(=O)Nc2cccc(C(=O)O)c2)nn1 | – | –
Dose-dependent effect | 0.713 | CCOC(=O)C1=C(C)NC(C)=C(C(=O)OCC)C1c1cccc(OC)c1OCc1cn(CC(=O)Nc2nc3ccc(F)cc3s2)nn1 | > 1000 | > 1000
inactive | – | CCOC(=O)C1=C(C)NC(C)=C(C(=O)OCC)C1c1cc(Br)cc(Br)c1OCC#CCN1CCN(c2ccc(F)cc2)CC1 | – | –
inactive | – | CCOC(=O)C1=C(C)NC(C)=C(C(=O)OCC)C1c1cc(Br)ccc1OCc1cn(CC(=O)NC2CCCCC2)nn1 | – | –
inactive | – | CCOC(=O)C1=C(C)NC(C)=C(C(=O)OCC)C1c1cc(Br)cc(Br)c1OCc1cn(CC(=O)NCc2ccc(OC(F)(F)F)cc2)nn1 | – | –
